Reference: ChEMBL document CHEMBL3877250, “Design, synthesis, and biological evaluation of (2E)-(2-oxo-1, 2-dihydro-3H-indol-3-ylidene)acetate derivatives as anti-proliferative agents through ROS-induced cell apoptosis” (Eur J Med Chem, 2016)

What was measured:
[1] = Cytotoxicity against human SK-BR-3 cells assessed as growth inhibition at 20 uM after 72 hrs by CCK-8 assay; assay type: functional; settings: SK-BR-3, 72 h, read-out: GI
Outline: (§1)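 Cells kept in RPMI 1640 with 10% heat-inactivated fetal calf serum and 1% streptomycin/penicillin at 37 °C, 5% CO2. After compound exposure, CCK-8 was added and cells were incubated 4 h at 37 °C, then absorbance was read at 450 nm. Viability is relative to untreated cells (100%). IC50 comes from nonlinear regression, mean of three separate determinations. Single-concentration screen at 20 µM.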

[2] = test system: HCT-116; test: Induction of apoptosis in human HCT116 cells assessed as necrotic cells at 0.5 uM after 48 hrs by Annexin V-FITC/propidium iodide staining based flow cytometry (reference value: 0.8%); assay type: functional
[3] = test system: HCT-116; test: Induction of apoptosis in human HCT116 cells assessed as late apoptotic cells at 1 uM after 48 hrs by Annexin V-FITC/propidium iodide staining based flow cytometry (reference value: 6.7%); assay type: functional
[4] = Cytotoxicity against human L02 cells; assay type: toxicity, cell-based
[5] = Cell cycle arrest in human HCT116 cells assessed as G1 phase accumulation at 4 uM after 48 hrs by Annexin V-FITC/propidium iodide staining based flow cytometry (reference value: 40.83%); assay type: functional; settings: HCT-116
[6] = Cell cycle arrest in human HCT116 cells assessed as sub-G1 phase accumulation at 2 uM after 48 hrs by Annexin V-FITC/propidium iodide staining based flow cytometry (reference value: 4.36%); assay type: functional; settings: HCT-116
[7] = test system: HCT-116; test: Induction of apoptosis in human HCT116 cells assessed as necrotic cells at 0.1 uM after 48 hrs by Annexin V-FITC/propidium iodide staining based flow cytometry (reference value: 0.8%); assay type: functional
[8] = Cell cycle arrest in human HCT116 cells assessed as G1 phase accumulation at 0.1 uM after 48 hrs by Annexin V-FITC/propidium iodide staining based flow cytometry (reference value: 40.83%); assay type: functional; settings: HCT-116
[9] = Cytotoxicity against human SK-BR-3 cells after 72 hrs by CCK-8 assay; assay type: functional, cell-based; settings: SK-BR-3, 72 h; outline: as §1
[10] = test system: HCT-116; test: Induction of apoptosis in human HCT116 cells assessed as necrotic cells at 16 uM after 48 hrs by Annexin V-FITC/propidium iodide staining based flow cytometry (reference value: 0.8%); assay type: functional
[11] = test system: HCT-116; test: Induction of apoptosis in human HCT116 cells assessed as increase in intracellular reactive oxygen species at 2 to 3 hrs by DCFH-DA probe-based flow cytometry; assay type: functional, cell-based
[12] = Cytotoxicity against human SW480 cells after 72 hrs by CCK-8 assay; assay type: functional, cell-based; settings: SW480, 72 h; outline: as §1
[13] = Cytotoxicity against human L02 cells assessed as growth inhibition at 20 uM after 72 hrs by CCK-8 assay; assay type: toxicity, cell-based; settings: read-out: GI; outline: as §1
[14] = test system: HCT-116; test: Induction of apoptosis in human HCT116 cells assessed as live cells at 0.5 uM after 48 hrs by Annexin V-FITC/propidium iodide staining based flow cytometry (reference value: 88.7%); assay type: functional
[15] = test system: HCT-116; test: Induction of apoptosis in human HCT116 cells assessed as early apoptotic cells at 1 uM after 48 hrs by Annexin V-FITC/propidium iodide staining based flow cytometry (reference value: 3.8%); assay type: functional
Outline: (§2)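 HCT116 seeded at 2×10^5 cells/well, cultured 6 h, then treated 48 h at 0.1, 0.5, 1, 4, 8 or 16 µM; DMSO (0.1%) served as vehicle. Cells washed twice in cold PBS, resuspended in binding buffer with FITC Annexin V and PI for 15 min at RT in the dark, diluted, and run on flow cytometry within 1 h.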

[16] = test system: HCT-116; test: Induction of apoptosis in human HCT116 cells assessed as late apoptotic cells at 16 uM after 48 hrs by Annexin V-FITC/propidium iodide staining based flow cytometry (reference value: 6.7%); assay type: functional
[17] = Cell cycle arrest in human HCT116 cells assessed as G2/M phase accumulation at 2 uM after 48 hrs by Annexin V-FITC/propidium iodide staining based flow cytometry (reference value: 25.3%); assay type: functional; settings: HCT-116
[18] = test system: HCT-116; test: Induction of apoptosis in human HCT116 cells assessed as early apoptotic cells at 8 uM after 48 hrs by Annexin V-FITC/propidium iodide staining based flow cytometry (reference value: 3.8%); assay type: functional
[19] = Cell cycle arrest in human HCT116 cells assessed as S phase accumulation at 0.5 uM after 48 hrs by Annexin V-FITC/propidium iodide staining based flow cytometry (reference value: 28.43%); assay type: functional; settings: HCT-116
[20] = test system: HCT-116; test: Induction of apoptosis in human HCT116 cells assessed as live cells at 8 uM after 48 hrs by Annexin V-FITC/propidium iodide staining based flow cytometry (reference value: 88.7%); assay type: functional
[21] = Cytotoxicity against human OVCAR3 cells after 72 hrs by CCK-8 assay; assay type: functional, cell-based; settings: OVCAR-3, 72 h; outline: as §1
[22] = Cell cycle arrest in human HCT116 cells assessed as G2/M phase accumulation at 3 uM after 48 hrs by Annexin V-FITC/propidium iodide staining based flow cytometry (reference value: 25.3%); assay type: functional; settings: HCT-116
[23] = Cell cycle arrest in human HCT116 cells assessed as G1 phase accumulation at 2 uM after 48 hrs by Annexin V-FITC/propidium iodide staining based flow cytometry (reference value: 40.83%); assay type: functional; settings: HCT-116
[24] = Cytotoxicity against human HL60 cells after 72 hrs by CCK-8 assay; assay type: functional, cell-based; settings: HL-60, 72 h; outline: as §1
[25] = Cell cycle arrest in human HCT116 cells assessed as G1 phase accumulation at 3 uM after 48 hrs by Annexin V-FITC/propidium iodide staining based flow cytometry (reference value: 40.83%); assay type: functional; settings: HCT-116
[26] = test system: HCT-116; test: Induction of apoptosis in human HCT116 cells assessed as increase in intracellular reactive oxygen species at 0.17 to 8 uM by DCFH-DA probe-based flow cytometry; assay type: functional, cell-based; settings: TDE = time-dependent effect
Outline: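 For the dose series, HCT116 cells were seeded at 5 × 10⁴ cells/well, grown 24 h, then exposed 3 h to DMSO or graded compound levels, with a Rosup positive group. Cells were washed with PBS and serum-free medium, loaded with DCFH-DA (1 μmol/L) in serum-free medium at 37 °C for 20 min, and ROS fluorescence was read by flow cytometry.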

[27] = test system: HCT-116; test: Induction of apoptosis in human HCT116 cells assessed as live cells at 16 uM after 48 hrs by Annexin V-FITC/propidium iodide staining based flow cytometry (reference value: 88.7%); assay type: functional
[28] = Cell cycle arrest in human HCT116 cells assessed as S phase accumulation at 2 uM after 48 hrs by Annexin V-FITC/propidium iodide staining based flow cytometry (reference value: 28.43%); assay type: functional; settings: HCT-116
[29] = Cytotoxicity against human MDA-MB-231 cells assessed as growth inhibition at 20 uM after 72 hrs by CCK-8 assay; assay type: functional; settings: MDA-MB-231, 72 h, read-out: GI; outline: as §1
[30] = test system: HCT-116; test: Induction of apoptosis in human HCT116 cells assessed as late apoptotic cells at 4 uM after 48 hrs by Annexin V-FITC/propidium iodide staining based flow cytometry (reference value: 6.7%); assay type: functional
[31] = test system: HCT-116; test: Induction of apoptosis in human HCT116 cells after 48 hrs by Annexin V-FITC/propidium iodide staining based flow cytometry; assay type: functional, cell-based; outline: as §2
[32] = test system: HCT-116; test: Induction of apoptosis in human HCT116 cells assessed as late apoptotic cells at 0.5 uM after 48 hrs by Annexin V-FITC/propidium iodide staining based flow cytometry (reference value: 6.7%); assay type: functional

With `CC(C)(C)OC(=O)/C=C1/C(=O)Nc2ccccc21` the inhibition of growth at 20 µM [1] was 87.3%, the Activity [2] was 0.6% and the Activity [3] was 9.1%. For the same molecule, the IC50 [4] was 6.21 µM, the Activity [5] was 26.2% and the Activity [6] was 3.42%. For the same molecule, the Activity [7] was 0.6%, the Activity [8] was 40.8% and the IC50 [9] was 3.42 µM. The Activity [10] was 2.1%, the Activity [11] was “Dose-dependent effect” and the IC50 [12] was 5.68 µM. For the same molecule, the inhibition at 72 h, 20 µM [13] was 64.1%, the Activity [14] was 89% and the Activity [15] was 2.6%. The Activity [16] was 69.1%, the Activity [17] was 29.3% and the Activity [18] was 7.1%. The Activity [19] was 28.9%, the Activity [20] was 78.4% and the IC50 [21] was 6.55 µM. For the same molecule, the Activity [22] was 22.6%, the Activity [23] was 40.9% and the IC50 [24] was 2.45 µM. For the same molecule, the Activity [25] was 35.6%, the Activity [26] was “Tde” and the Activity [27] was 26.1%. The Activity [28] was 25.2%, the inhibition of growth at 20 µM [29] was 87.6% and the Activity [30] was 6.6%. The Activity [31] was “Dose-dependent effect” and the Activity [32] was 7.5%.
